Results on 28 molecules are retold here after ChEMBL document CHEMBL4823246, “Fragment-like Chloroquinolineamines Activate the Orphan Nuclear Receptor Nurr1 and Elucidate Activation Mechanisms” (J Med Chem, 2021).

In general, EC50 refers to the concentration giving half of the maximal effect. What is called IC50 is the concentration that gives 50% inhibition.

Calls of active or inactive are those of the source. No cut-off for these calls is given here.

T2 sequence (P43354 whole entry, the tested form may be a part): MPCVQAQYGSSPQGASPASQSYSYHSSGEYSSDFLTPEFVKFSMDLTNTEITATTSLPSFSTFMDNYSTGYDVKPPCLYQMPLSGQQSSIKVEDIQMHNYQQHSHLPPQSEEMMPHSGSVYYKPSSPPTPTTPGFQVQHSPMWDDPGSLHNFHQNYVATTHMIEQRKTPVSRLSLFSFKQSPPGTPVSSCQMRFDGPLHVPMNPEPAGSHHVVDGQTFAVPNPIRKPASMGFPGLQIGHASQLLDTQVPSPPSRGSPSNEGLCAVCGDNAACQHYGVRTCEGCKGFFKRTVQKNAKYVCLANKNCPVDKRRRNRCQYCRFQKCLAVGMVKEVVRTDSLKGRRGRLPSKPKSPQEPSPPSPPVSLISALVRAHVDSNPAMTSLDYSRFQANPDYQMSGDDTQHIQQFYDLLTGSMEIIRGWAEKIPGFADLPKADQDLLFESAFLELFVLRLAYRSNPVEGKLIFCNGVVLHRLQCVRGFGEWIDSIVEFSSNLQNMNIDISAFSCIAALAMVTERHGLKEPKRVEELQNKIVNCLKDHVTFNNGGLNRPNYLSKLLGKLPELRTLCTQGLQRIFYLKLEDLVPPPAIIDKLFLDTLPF

One test deals with T1, Retinoic acid receptor RXR-alpha (Homo sapiens) (UniProt P19793).
T1 sequence (whole entry): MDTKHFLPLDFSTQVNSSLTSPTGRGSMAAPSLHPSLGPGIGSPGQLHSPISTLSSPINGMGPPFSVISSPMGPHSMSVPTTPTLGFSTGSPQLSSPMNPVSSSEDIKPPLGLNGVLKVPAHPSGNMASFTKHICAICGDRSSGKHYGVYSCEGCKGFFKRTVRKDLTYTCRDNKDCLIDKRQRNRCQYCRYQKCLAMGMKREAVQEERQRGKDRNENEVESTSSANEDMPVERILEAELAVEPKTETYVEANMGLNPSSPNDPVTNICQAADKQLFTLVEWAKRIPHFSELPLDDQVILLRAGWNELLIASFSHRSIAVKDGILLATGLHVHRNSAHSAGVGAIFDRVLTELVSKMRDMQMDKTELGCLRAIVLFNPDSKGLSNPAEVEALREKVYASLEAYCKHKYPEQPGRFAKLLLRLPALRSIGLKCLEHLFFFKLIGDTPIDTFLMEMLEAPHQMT
Briefly: Agonist activity at full length human RxRalpha heterodimer response element DR5 expressed in HEK293T cells co-expressing firefly luciferase assessed as firefly luciferase activity up to 100 uM incubated for 12 to 14 hrs by hybrid reporter gene assay. To be noted: filed as agonist, dose microM <=100, time 12-14 hrs. The format is cell-based. Put shortly: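 Full-length receptor assay in HEK293T cells transiently cotransfected with pFR-Luc-DR5 reporter, human Nurr1 (pcDNA3.1-hNurr1-NE), human RXR (pSG5-hRXR) and SV40-renilla. Five hours post-transfection, compound was added in Opti-MEM with 0.1% DMSO for 12−14 h, then a dual-luciferase read-out. Firefly/renilla ×1000 gave RLU, expressed as fold over DMSO control. Duplicates, ≥3 independent experiments.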
In general terms: A reporter such as luciferase makes a cellular process visible.
With `Cc1cc(N)c2cccc(Cl)c2n1`, the result was Active.

The next test addresses T2, Nuclear receptor subfamily 4 group A member 2 (Homo sapiens, UniProt P43354). The test is described as follows: Agonist activity at Gal4-fused human Nurr1 LBD expressed in HEK293T cells co-expressing firefly luciferase assessed as luciferase activity at 100 uM incubated for 12 to 14 hrs by hybrid reporter gene assay. The format is cell-based. To be noted: time 12-14 hrs. Put shortly:
(§1)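 HEK293T cells, seeded 3 × 10⁴/well the day before, were transiently transfected with a Gal4–human Nurr1 LBD hybrid receptor, a Gal4-responsive firefly luciferase reporter (pFR-Luc) and SV40-renilla luciferase. Five hours later cells received compound in Opti-MEM with 0.1% DMSO for 12−14 h, then a dual-luciferase read-out. Firefly/renilla ×1000 gave RLU; fold activation was taken vs DMSO. Duplicates, ≥3 independent runs; EC50/IC50 are mean SD.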
`CCN(CC)CCCC(C)Nc1cc(C)nc2c(Cl)cccc12` (stereo not drawn): the result was inactive.
Turning to `Nc1ccc(Cl)c2ncccc12`, the outcome was inactive.
Take `Nc1c(Cl)ccc2ncccc12`: the result was inactive.
For the molecule `Nc1ccc2ccc(Cl)cc2n1`, the result was inactive.
For `CCN(CC)Cc1cc(Nc2cc(C)nc3c(Cl)cccc23)ccc1O`, the outcome was inactive.

A further test concerns the target T2, Nuclear receptor subfamily 4 group A member 2. The test is described as follows: Agonist activity at Gal4-fused human Nurr1 LBD expressed in HEK293T cells co-expressing firefly luciferase assessed as luciferase activity incubated for 12 to 14 hrs by hybrid reporter gene assay. The format is cell-based.
Settings: not given
Take `Cc1cc(N)c2ccc(Cl)cc2n1`: the EC50 was determined as 33 µM.
The same measure, in the same setting: to `Nc1ccnc2c(Cl)cccc12` belongs 49 µM; to `Nc1ccnc2cc(Cl)ccc12`, 259 µM; to `Nc1cc(Cl)cc2ncccc12`, 19 µM.
With `CCCCNc1cc(C)nc2c(Cl)cccc12`, the EC50 came out at 12 µM.
In the case of `Nc1ccnc2ccc(Cl)cc12`, the EC50 worked out at 117 µM.
Still for that read-out and setting: to `CCN(CC)Cc1cccc(Nc2ccnc3cc(Cl)ccc23)c1` belongs 116 µM; to `Cc1cc(NC(C)C(C)C)c2cccc(Cl)c2n1` (stereo not drawn), 17 µM; to `Cc1cc(NC(C)C)c2cccc(Cl)c2n1`, 31 µM.

Another test shares this target. Briefly: Agonist activity at Gal4-fused human Nurr1 LBD expressed in HEK293T cells co-expressing firefly luciferase assessed as luciferase activity at 200 uM incubated for 12 to 14 hrs by hybrid reporter gene assay. The format is cell-based. The conditions noted are these: time 12-14 hrs. Put shortly: as §1
With `Nc1cncc2c(Cl)cccc12`, the result was inactive.

For a further test the target is unchanged. Briefly: Agonist activity at Gal4-fused human Nurr1 LBD expressed in HEK293T cells co-expressing firefly luciferase assessed as luciferase activity at 10 uM incubated for 12 to 14 hrs by hybrid reporter gene assay. To be noted: time 12-14 hrs. The format is cell-based. A digest of the protocol:
as §1
For `Clc1ccc2c(NCc3ccccc3)ccnc2c1`, the result was inactive.
As to `CC(CCCN(C)C)Nc1cccc2c(Cl)cccc12` (stereo not drawn), the result was inactive.
Consider `O=C(OCC(O)CO)c1ccccc1Nc1ccnc2cc(Cl)ccc12` (stereo not drawn), for which the result was inactive.

The target is the same in the next test. The test is described as follows: Agonist activity at Gal4-fused human Nurr1 LBD expressed in HEK293T cells co-expressing firefly luciferase assessed as luciferase activity at 300 uM incubated for 12 to 14 hrs by hybrid reporter gene assay. The format is cell-based. The conditions noted are these: time 12-14 hrs. A digest of the protocol: as §1
Regarding `Nc1ccnc2ccccc12`, the result was inactive.
As for `Nc1cnc2cc(Cl)ccc2c1`, the result was inactive.
On to `Nc1ccnc2c(C(F)(F)F)cccc12`, for which the result was inactive.
In the case of `Nc1ccnc2c(F)cccc12`, the outcome was inactive.
With `Clc1ccc2c(Cl)ccnc2c1`, the outcome was inactive.

For another test the target is unchanged. Briefly: Inverse agonist activity at Gal4-fused human Nurr1 LBD expressed in HEK293T cells co-expressing firefly luciferase assessed as luciferase activity incubated for 12 to 14 hrs by hybrid reporter gene assay.
Settings: not given
The format is cell-based. Put shortly:
as §1
Consider `Clc1ccc2cccnc2c1`, for which the IC50 amounted to 89 µM.
On to `O=C(O)CCCNc1ccnc2cc(Cl)ccc12`, for which the IC50 was 132 µM.

For the next test the target is unchanged. The test is described as follows: Agonist activity at Gal4-fused human Nurr1 LBD expressed in HEK293T cells co-expressing firefly luciferase assessed as luciferase activity at 30 uM incubated for 12 to 14 hrs by hybrid reporter gene assay. The conditions noted are these: time 12-14 hrs. The format is cell-based. A digest of the protocol: as §1
Consider `CC1CCC(Nc2ccnc3cc(Cl)ccc23)CC1` (stereo not drawn), for which the result was inactive.
Consider `Oc1ccc(Nc2ccnc3cc(Cl)ccc23)cc1`, for which the result was inactive.
